Series [1] in a line: Inhibition of Wistar rat lens ALR2 assessed as reduction in NADPH consumption using D,L-glyceraldehyde as substrate incubated for 1 min and measured up to 4 mins by spectrophotometric analysis. The class given is tissue-based. Put shortly:
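ALR2 was isolated from rat eye lenses and assayed for reduction of D,L-glyceraldehyde. NADPH consumption was read spectrophotometrically at 340 nm, with activity expressed as decrease in O.D./s/mg protein. The IC50 was derived from inhibition of this activity.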

The subject of a further series is ALR1. The series can be described thus: Inhibition of Wistar rat kidney ALR1 assessed as reduction in NADPH consumption using sodium D-glucuronate as substrate at 100 uM incubated for 1 min and measured up to 4 mins by spectrophotometric analysis relative to control. The class given is tissue-based. The conditions noted are these: rat kidney ALR1 (aldehyde reductase) enzyme, probe sodium D-glucuronate. In short, it runs like this:
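Enzyme: ALR1 isolated from rat kidneys. Activity was followed spectrophotometrically as NADPH consumption at 340 nm and expressed as decrease in O.D./s/mg protein. Inhibition is given as % of enzyme inhibition at 100 μM inhibitor.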

Series [2] can be described thus: Inhibition of Wistar rat kidney ALR1 assessed as reduction in NADPH consumption using sodium D-glucuronate as substrate incubated for 1 min and measured up to 4 mins by spectrophotometric analysis. The class given is tissue-based. Put shortly:
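Aldehyde reductase (ALR1) was isolated from rat kidneys. Activity was monitored spectrophotometrically by NADPH consumption at 340 nm, expressed as decrease in O.D./s/mg protein. The IC50 was determined from inhibition of this activity.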

The species entered for series [3] is Rattus norvegicus. The series can be described thus: Selectivity index, ratio of IC50 for Wistar rat kidney ALR1 to IC50 for Wistar rat lens ALR2. Put shortly: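 Selectivity factor S_F = IC50(ALR1)/IC50(ALR2). ALR1 came from rat kidneys and ALR2 from rat eye lenses with D,L-glyceraldehyde as substrate. Both were assayed spectrophotometrically by NADPH consumption at 340 nm.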

For series [4], the species on record is Rattus norvegicus. Description: Potency index, ratio of IC50 of OTI-6 to IC50 of compound for inhibition of Wistar rat lens ALR2 assessed as reduction in NADPH consumption using D,L-glyceraldehyde as substrate incubated for 1 min and measured up to 4 mins by spectrophotometric analysis. The series is classed as tissue-based.

What is called IC50 is the midpoint of a concentration-inhibition curve. A word on the pIC50: it is −log10 of the IC50, conventionally taken in molar units. As a reminder, the inhibition is the relative decrease from the control value, in per cent.

Each structure is given as a SMILES string. Bounds are passed on as bounds.

As to `N#Cc1ccccc1Cn1nc2c3ccccc3n(CC(=O)O)c2nc1=O`, in series [1], the 50% inhibitory concentration (IC50) came to 0.076 µM and the pIC50 came out at 7.12. For the same compound, the inhibition at 4 min, 100 µM in the series with ALR1 was determined as 51%. Also, the IC50 in series [2] is greater than 100 µM. Moreover, the Ratio IC50 in the series filed under Rattus norvegicus [3] was greater than 1330.

Regarding `O=C(O)Cn1c2ccccc2c2nn(Cc3ccccc3C(=O)O)c(=O)nc21`, in series [1], the IC50 was determined as 0.139 µM and the negative logarithm of the IC50 (pIC50) is 6.86. For the same compound, the inhibition at 4 min, 100 µM in the series with ALR1 stood at 62%. The concentration for half-maximal inhibition (IC50) in series [2] was 59 µM. Also, the Ratio IC50 in the series filed under Rattus norvegicus [3] was found to be 424.

`NC(=O)c1ccccc1Cn1nc2c3ccccc3n(CC(=O)O)c2nc1=O`: the IC50 in series [1] is 0.236 µM; in series [2], greater than 100 µM. In series [1], the pIC50 came to 6.63. For the same compound, the inhibition at 4 min, 100 µM with ALR1 came out at 50%. In addition, the figures for the Ratio IC50 in the series filed under Rattus norvegicus [3] and in the series listed under Rattus norvegicus [4] were greater than 424 and 2, respectively.

For the compound `O=C(O)Cn1c2ccccc2c2nn(Cc3ccccc3CO)c(=O)nc21`, the 50% inhibitory concentration (IC50) was 0.241 µM in series [1] and greater than 100 µM in series [2]. Moreover, the pIC50 in series [1] is given as 6.61. Moreover, the inhibition at 4 min, 100 µM with ALR1 worked out at 33%. For the same compound, the Ratio IC50 in the series filed under Rattus norvegicus [3] was greater than 410; in the series filed under Rattus norvegicus [4], 2.

For `O=C(O)Cn1c2ccccc2c2nn(Cc3ccccc3)c(=O)nc21`, in series [1], the IC50 is 0.434 µM and the pIC50 is given as 6.36. In the series on ALR1, the inhibition at 4 min, 100 µM was determined as 38%. In series [2], the IC50 was greater than 100 µM. Also, in the series filed under Rattus norvegicus [3], the Ratio IC50 is greater than 230.

Values taken from ChEMBL document CHEMBL4673344, “Novel substituted N-benzyl(oxotriazinoindole) inhibitors of aldose reductase exploiting ALR2 unoccupied interactive pocket” (Bioorg Med Chem, 2021).
